Data reported in ChEMBL document CHEMBL1641385, “Mammea E/BB, an isoprenylated dihydroxycoumarin protonophore that potently uncouples mitochondrial electron transport, disrupts hypoxic signaling in tumor cells” (J Nat Prod, 2010).
pIC50: −log10 of the molar value. The source made the active and inactive calls. The rule behind the calls is not given here.

Columns and labels:
[1] = molecular target: T1, Hypoxia inducible factors; HIF-1-alpha, HIF-2-alpha (Homo sapiens, UniProt Q16665+Q99814); assay: Inhibition of HIF1-mediated proliferation of hypoxia-stimulated human PC3 cells up to 20 uM after 16 hrs by SRB assay; assay type: cell-based; settings: PC-3
Summary of the method: (§1)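 Short-term viability: cells exposed to compound at up to 20 µM for 16 h under hypoxia (1% O2), then read by sulforhodamine B and expressed as % inhibition of untreated control.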

[2] = molecular target: T1, Hypoxia inducible factors; HIF-1-alpha, HIF-2-alpha; assay: Inhibition of HIF1-mediated proliferation of hypoxia-stimulated human T47D cells at 20 uM after 48 hrs by SRB assay; assay type: cell-based
Summary of the method: (§2)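 Exponentially growing cells were seeded at 30,000/well and held overnight at 37 °C in DMEM/F12 with 10% FBS and pen/strep. Compound (0.31–20 µM) was added in serum-free medium for 48 h. Viability was read by sulforhodamine B. % Inhibition = [1 − (ODtreated/ODcontrol)] × 100, from triplicate wells.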

[3] = molecular target: T1, Hypoxia inducible factors; HIF-1-alpha, HIF-2-alpha; assay: Inhibition of hypoxia-induced HIF1 activation in human T47D cells by HRE3-TK-luciferase reporter gene assay; assay type: cell-based
[4] = molecular target: T1, Hypoxia inducible factors; HIF-1-alpha, HIF-2-alpha; assay: Inhibition of HIF1-mediated secreted VEGF expression in hypoxia-stimulated human T47D cells by […]; assay type: cell-based
Summary of the method: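 T47D cells treated with compound (1, 3, 10 µM) under hypoxia (1% O2, 16 h). Secreted VEGF in conditioned medium quantified by ELISA and normalized to cellular protein (micro BCA). n = 3 from one experiment, representative of two. One-way ANOVA with Bonferroni post hoc.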

[5] = test system: T47D; assay: Effect on cellular respiration in human T47D cells assessed as increase in oxygen consumption at 1 uM in presence of mitochondrial uncoupler FCCP; assay type: functional, cell-based
[6] = molecular target: T1, Hypoxia inducible factors; HIF-1-alpha, HIF-2-alpha; assay: Inhibition of HIF1-mediated proliferation of hypoxia-stimulated human MDA-MB-231 cells at 0.31 to 20 uM after 48 hrs by SRB assay; assay type: cell-based; summary of the method: as §2
[7] = molecular target: T1, Hypoxia inducible factors; HIF-1-alpha, HIF-2-alpha; assay: Inhibition of HIF1-mediated proliferation of hypoxia-stimulated human PC3 cells at 0.31 to 20 uM after 48 hrs by SRB assay; assay type: cell-based; settings: PC-3; summary of the method: as §2
[8] = molecular target: T1, Hypoxia inducible factors; HIF-1-alpha, HIF-2-alpha; assay: Inhibition of HIF1-mediated migration of human MDA-MB-231 cells at 20 uM by wound healing assay; assay type: cell-based
Summary of the method: (§3)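 Confluent MDA-MB-231 monolayers were scratched with pipet tips. Compound (5 or 20 µM) was added for 22 h under normoxia (95% air:5% CO2) or hypoxia (1% O2:94% N2:5% CO2). Cells were then fixed, stained and imaged. Parallel viability was checked by sulforhodamine B, as % of untreated control under matching oxygen conditions.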

[9] = test system: T47D; assay: Cytotoxicity against human T47D cells; assay type: cell-based
[10] = molecular target: T1, Hypoxia inducible factors; HIF-1-alpha, HIF-2-alpha; assay: Inhibition of HIF1-mediated proliferation of hypoxia-stimulated human MDA-MB-231 cells after 48 hrs by SRB assay; assay type: cell-based; summary of the method: as §2
[11] = molecular target: T1, Hypoxia inducible factors; HIF-1-alpha, HIF-2-alpha; assay: Inhibition of 1, 10-phenanthroline-induced HIF1 activation in human PC3 cells by HRE3-TK-luciferase reporter gene assay; assay type: cell-based; settings: pc-3
Summary of the method: (§4)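 HIF-1 activity measured with the pHRE3-TK-Luc luciferase reporter in PC-3 cells. Cycloheximide 100 µM served as the positive control. Run in triplicate, representative of two independent experiments. IC50 reported with 95% CI.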

[12] = test system: MDA-MB-231; assay: Inhibition of human MDA-MB-231 cell migration at 5 to 20 uM after 22 hrs under normoxic condition; assay type: functional, cell-based; summary of the method: as §3
[13] = molecular target: T1, Hypoxia inducible factors; HIF-1-alpha, HIF-2-alpha; assay: Inhibition of HIF1-mediated proliferation of hypoxia-stimulated human SK-BR-3 cells at 0.31 to 20 uM after 48 hrs by SRB assay; assay type: cell-based; summary of the method: as §2
[14] = test system: MDA-MB-231; assay: Inhibition of human MDA-MB-231 cell migration at 5 to 20 uM after 22 hrs under hypoxic condition; assay type: functional, cell-based; summary of the method: as §3
[15] = molecular target: T1, Hypoxia inducible factors; HIF-1-alpha, HIF-2-alpha; assay: Inhibition of HIF1-mediated proliferation of hypoxia-stimulated human SK-BR-3 cells at 20 uM after 48 hrs by SRB assay; assay type: cell-based; summary of the method: as §2
[16] = molecular target: T1, Hypoxia inducible factors; HIF-1-alpha, HIF-2-alpha; assay: Inhibition of HIF1-mediated proliferation of hypoxia-stimulated human SK-BR-3 cells after 48 hrs by SRB assay; assay type: cell-based; summary of the method: as §2
[17] = molecular target: T1, Hypoxia inducible factors; HIF-1-alpha, HIF-2-alpha; assay: Inhibition of 1, 10-phenanthroline-induced HIF1 activation in human T47D cells by HRE3-TK-luciferase reporter gene assay; assay type: cell-based
[18] = molecular target: T1, Hypoxia inducible factors; HIF-1-alpha, HIF-2-alpha; assay: Inhibition of HIF1-mediated proliferation of hypoxia-stimulated human T47D cells up to 20 uM after 16 hrs by SRB assay; assay type: cell-based; summary of the method: as §1
[19] = test system: T47D; assay: Decrease in mitochondrial membrane potential in human T47D cells 1 to 10 uM after 15 mins by TMRM assay; assay type: functional, cell-based
Summary of the method: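 T47D cells seeded at 100,000/well on chambered coverglass overnight, then switched to TES buffer (20 mM, pH 7.3) with salts, 5 mM glucose, 0.3% BSA and 2 nM TMRM. Loaded 1 h 15 min at 37 °C, then compound added for 15 min. Live-cell epifluorescence imaging; FCCP as reference.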

[20] = test system: T47D; assay: Induction of state 4 respiration of human T47D cells; assay type: functional, cell-based
Summary of the method: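 T47D respiration measured by Clark-type electrode. Oligomycin (1 µM final) added to establish state 4 respiration, then compound added at specified concentrations to test resumption of oxygen consumption; FCCP used as positive control.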

[21] = molecular target: T1, Hypoxia inducible factors; HIF-1-alpha, HIF-2-alpha; assay: Inhibition of HIF1-mediated proliferation of hypoxia-stimulated human MDA-MB-231 cells up to 20 uM after 16 hrs by SRB assay; assay type: cell-based; summary of the method: as §1
[22] = molecular target: T1, Hypoxia inducible factors; HIF-1-alpha, HIF-2-alpha; assay: Inhibition of HIF1-mediated proliferation of hypoxia-stimulated human MDA-MB-231 cells at 20 uM after 48 hrs by SRB assay; assay type: cell-based; summary of the method: as §2
[23] = test system: T47D; assay: Effect on cellular respiration in human T47D cells assessed as decrease in oxygen consumption at 10 uM n presence of mitochondrial uncoupler FCCP; assay type: functional, cell-based
[24] = molecular target: T1, Hypoxia inducible factors; HIF-1-alpha, HIF-2-alpha; assay: Inhibition of HIF1-mediated proliferation of hypoxia-stimulated human PC3 cells after 48 hrs by SRB assay; assay type: cell-based; settings: PC-3; summary of the method: as §2
[25] = molecular target: T1, Hypoxia inducible factors; HIF-1-alpha, HIF-2-alpha; assay: Inhibition of HIF1-mediated proliferation of hypoxia-stimulated human SK-BR-3 cells up to 20 uM after 16 hrs by SRB assay; assay type: cell-based; summary of the method: as §1
[26] = molecular target: T1, Hypoxia inducible factors; HIF-1-alpha, HIF-2-alpha; assay: Inhibition of HIF1-mediated proliferation of hypoxia-stimulated human T47D cells at 0.31 to 20 uM after 48 hrs by SRB assay; assay type: cell-based; summary of the method: as §2
[27] = molecular target: T1, Hypoxia inducible factors; HIF-1-alpha, HIF-2-alpha; assay: Inhibition of hypoxia-induced HIF1 activation in human PC3 cells by HRE3-TK-luciferase reporter gene assay; assay type: cell-based; settings: pc-3; summary of the method: as §4
[28] = molecular target: T1, Hypoxia inducible factors; HIF-1-alpha, HIF-2-alpha; assay: Inhibition of HIF1-mediated proliferation of hypoxia-stimulated human PC3 cells at 20 uM after 48 hrs by SRB assay; assay type: cell-based; settings: PC-3; summary of the method: as §2
[29] = test system: T47D; assay: Effect on cellular respiration in human T47D cells assessed as increase in oxygen consumption at 1 uM; assay type: functional
Summary of the method: (§5)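 Oxygen consumption of intact T47D cells monitored with a Clark-type electrode. Rate with compound expressed as % control (compound rate/control rate). n = 3; FCCP run as positive control.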

[30] = test system: T47D; assay: Effect on cellular respiration in human T47D cells assessed as decrease in oxygen consumption at 10 uM; assay type: functional; summary of the method: as §5
[31] = molecular target: T1, Hypoxia inducible factors; HIF-1-alpha, HIF-2-alpha; settings: T47D, at 1 to 10 µM

SMILES: CCC(C)C(=O)c1c(O)c(CC=C(C)C)c(O)c2c(C(CC)OC(C)=O)cc(=O)oc12 (centres undefined)
- inhibition [1]: < 30%
- inhibition [2]: 54%
- IC50 [3]: 960 nM
- inhibition [4]: Dose-dependent effect
- Activity [5]: Active
- inhibition [6]: 50%
- inhibition [7]: 40%
- inhibition [8]: 25%
- pIC50 [9]: < 4.70
- inhibition [10]: Dose-dependent effect
- IC50 [11]: 6500 nM
- Activity [12]: Active
- inhibition [13]: 50%
- Activity [14]: Active
- inhibition [15]: 53%
- inhibition [16]: Dose-dependent effect
- IC50 [17]: 890 nM
- inhibition [18]: < 30%
- inhibition [19]: Active
- Activity [20]: Active
- inhibition [21]: < 30%
- inhibition [22]: 52%
- Activity [23]: Active
- inhibition [24]: Dose-dependent effect
- inhibition [25]: < 30%
- inhibition [26]: 50%
- IC50 [27]: 2000 nM
- inhibition [28]: 40%
- Activity [29]: 30%
- inhibition at 10 µM [30]: 50%
- inhibition [31]: inactive

SMILES: N#CC(C#N)=NNc1ccc(OC(F)(F)F)cc1
- IC50 [3]: 510 nM
- IC50 [17]: 310 nM
- inhibition [31]: Active
